ChEMBL document CHEMBL1151428, “Capability of 11 antipneumococcal antibiotics to select for resistance by multistep and single-step methodologies” (2007)
Values after ≈ are worked out from the molar mass of the structure shown.

Tests used:
Type in all cases: functional
Streptococcus pneumoniae [1] = experiment: Antimicrobial activity against drug-resistant Streptococcus pneumoniae isolate 3665 after 50 passages by multi-step resistance selection technique
Method in brief: (§1)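 Daily serial passage in broth at subinhibitory drug levels: 1 ml cation-adjusted Mueller-Hinton broth with 5% lysed horse blood; fresh broth for tigecycline. Each day 10 μl inoculum taken from the tube one to two dilutions below MIC matching growth-control turbidity, used to set next MIC. Continued until ≥8-fold MIC rise, minimum 14, maximum 50 passages; MIC read by macrodilution.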

Streptococcus pneumoniae [2] = experiment: Antimicrobial activity against drug-resistant Streptococcus pneumoniae isolate 1077 after 29 passages with azithromycin measured after 10 antibiotic-free subculture by multi-step resistance selection technique
Method in brief: (§2)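 Mutants selected by daily broth passage in subinhibitory drug in cation-adjusted Mueller-Hinton broth with 5% lysed horse blood. Stability was tested by 10 daily passages on blood agar without antibiotic, then macrodilution MIC.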

Streptococcus pneumoniae [3] = experiment: Antimicrobial activity against drug-resistant Streptococcus pneumoniae isolate 3676 after 14 passages with Telithromycin measured after 10 antibiotic-free subculture by multi-step resistance selection technique
Streptococcus pneumoniae [4] = experiment: Antimicrobial activity against drug-resistant Streptococcus pneumoniae isolate 37 by NCCLS M7-A7 method
Streptococcus pneumoniae [5] = experiment: Antimicrobial activity against drug-resistant Streptococcus pneumoniae isolate 1077 by NCCLS M7-A7 method
Streptococcus pneumoniae [6] = experiment: Antimicrobial activity against drug-resistant Streptococcus pneumoniae isolate 3274 after 50 passages by multi-step resistance selection technique
Method in brief: (§3)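 Daily serial passage in subinhibitory drug levels in 1 ml cation-adjusted Mueller-Hinton broth with 5% lysed horse blood; fresh broth for tigecycline. Each day, 10 μl were taken from the tube one to two dilutions below the MIC whose turbidity matched the growth control, and used to set the next MIC. MIC by macrodilution.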

Streptococcus pneumoniae [7] = experiment: Antimicrobial activity against drug-resistant Streptococcus pneumoniae isolate 2527 after 20 passages by multi-step resistance selection technique
Streptococcus pneumoniae [8] = experiment: Antimicrobial activity against drug-resistant Streptococcus pneumoniae isolate 3676 after 44 passages with clarithromycin measured after 10 antibiotic-free subculture by multi-step resistance selection technique
Streptococcus pneumoniae [9] = experiment: Antimicrobial activity against drug-resistant Streptococcus pneumoniae isolate 3413 by NCCLS M7-A7 method
Streptococcus pneumoniae [10] = experiment: Antimicrobial activity against drug-resistant Streptococcus pneumoniae isolate 2527 after 14 passages with gemifloxacin measured after 10 antibiotic-free subculture by multi-step resistance selection technique; method in brief: as §2
Streptococcus pneumoniae [11] = experiment: Antimicrobial activity against drug-resistant Streptococcus pneumoniae isolate 1076 after 35 passages with moxifloxacin measured after 10 antibiotic-free subculture by multi-step resistance selection technique; method in brief: as §2
Streptococcus pneumoniae [12] = experiment: Antimicrobial activity against drug-resistant Streptococcus pneumoniae isolate 24 after 50 passages with moxifloxacin measured after 10 antibiotic-free subculture by multi-step resistance selection technique; method in brief: as §2
Streptococcus pneumoniae [13] = experiment: Antimicrobial activity against drug-resistant Streptococcus pneumoniae isolate 3274 by NCCLS M7-A7 method
Streptococcus pneumoniae [14] = experiment: Antimicrobial activity against drug-resistant Streptococcus pneumoniae isolate 3665 after 26 passages with clarithromycin measured after 10 antibiotic-free subculture by multi-step resistance selection technique
Streptococcus pneumoniae [15] = experiment: Antimicrobial activity against drug-resistant Streptococcus pneumoniae isolate 3243 after 41 passages with clarithromycin measured after 10 antibiotic-free subculture by multi-step resistance selection technique
Streptococcus pneumoniae [16] = experiment: Antimicrobial activity against drug-resistant Streptococcus pneumoniae isolate 1077 after 15 passages with Telithromycin measured after 10 antibiotic-free subculture by multi-step resistance selection technique; method in brief: as §2
Streptococcus pneumoniae [17] = experiment: Antimicrobial activity against drug-resistant Streptococcus pneumoniae isolate 1635 after 49 passages with clarithromycin measured after 10 antibiotic-free subculture by multi-step resistance selection technique
Streptococcus pneumoniae [18] = experiment: Antimicrobial activity against drug-resistant Streptococcus pneumoniae isolate 24 after 14 passages with Telithromycin measured after 10 antibiotic-free subculture by multi-step resistance selection technique; method in brief: as §2
Streptococcus pneumoniae [19] = experiment: Antimicrobial activity against drug-resistant Streptococcus pneumoniae isolate 3665 by NCCLS M7-A7 method
Streptococcus pneumoniae [20] = experiment: Antimicrobial activity against drug-resistant Streptococcus pneumoniae isolate 3274 after 48 passages with Telithromycin measured after 10 antibiotic-free subculture by multi-step resistance selection technique; method in brief: as §2
Streptococcus pneumoniae [21] = experiment: Antimicrobial activity against drug-resistant Streptococcus pneumoniae isolate 3676 by NCCLS M7-A7 method
Streptococcus pneumoniae [22] = experiment: Antimicrobial activity against drug-resistant Streptococcus pneumoniae isolate 1635 after 14 passages with azithromycin measured after 10 antibiotic-free subculture by multi-step resistance selection technique; method in brief: as §2
Streptococcus pneumoniae [23] = experiment: Antimicrobial activity against drug-resistant Streptococcus pneumoniae isolate 1635 after 14 passages with clindamycin measured after 10 antibiotic-free subculture by multi-step resistance selection technique
Streptococcus pneumoniae [24] = experiment: Antimicrobial activity against drug-resistant Streptococcus pneumoniae isolate 3676 after 50 passages by multi-step resistance selection technique; method in brief: as §1
Streptococcus pneumoniae [25] = experiment: Antimicrobial activity against drug-resistant Streptococcus pneumoniae isolate 2527 after 20 passages with azithromycin measured after 10 antibiotic-free subculture by multi-step resistance selection technique; method in brief: as §2
Streptococcus pneumoniae [26] = experiment: Antimicrobial activity against drug-resistant Streptococcus pneumoniae isolate 1077 after 49 passages with clindamycin measured after 10 antibiotic-free subculture by multi-step resistance selection technique
Streptococcus pneumoniae [27] = experiment: Antimicrobial activity against drug-resistant Streptococcus pneumoniae isolate 3009 after 19 passages with moxifloxacin measured after 10 antibiotic-free subculture by multi-step resistance selection technique; method in brief: as §2
Streptococcus pneumoniae [28] = experiment: Antimicrobial activity against drug-resistant Streptococcus pneumoniae isolate 1076 by NCCLS M7-A7 method
Streptococcus pneumoniae [29] = experiment: Antimicrobial activity against drug-resistant Streptococcus pneumoniae isolate 3009 after 21 passages with gemifloxacin measured after 10 antibiotic-free subculture by multi-step resistance selection technique; method in brief: as §2
Streptococcus pneumoniae [30] = experiment: Antimicrobial activity against drug-resistant Streptococcus pneumoniae isolate 3665 after 38 passages with moxifloxacin measured after 10 antibiotic-free subculture by multi-step resistance selection technique
Streptococcus pneumoniae [31] = experiment: Antimicrobial activity against drug-resistant Streptococcus pneumoniae isolate 3243 after 33 passages by multi-step resistance selection technique
Method in brief: as §3, with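 “MIC. […]” for “MIC.”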

Streptococcus pneumoniae [32] = experiment: Antimicrobial activity against drug-resistant Streptococcus pneumoniae isolate 3243 after 29 passages with Telithromycin measured after 10 antibiotic-free subculture by multi-step resistance selection technique; method in brief: as §2
Streptococcus pneumoniae [33] = experiment: Antimicrobial activity against drug-resistant Streptococcus pneumoniae isolate 3413 after 30 passages with Telithromycin measured after 10 antibiotic-free subculture by multi-step resistance selection technique; method in brief: as §2
Streptococcus pneumoniae [34] = experiment: Antimicrobial activity against drug-resistant Streptococcus pneumoniae isolate 1635 after 14 passages by multi-step resistance selection technique
Method in brief: as §3, with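 “MIC. […]” for “MIC.”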

Streptococcus pneumoniae [35] = experiment: Antimicrobial activity against drug-resistant Streptococcus pneumoniae isolate 1077 after 29 passages by multi-step resistance selection technique
Method in brief: as §3, with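 “MIC. […]” for “MIC.”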

Streptococcus pneumoniae [36] = experiment: Antimicrobial activity against drug-resistant Streptococcus pneumoniae isolate 37 after 14 passages with Telithromycin measured after 10 antibiotic-free subculture by multi-step resistance selection technique
Streptococcus pneumoniae [37] = experiment: Antimicrobial activity against drug-resistant Streptococcus pneumoniae isolate 3243 by NCCLS M7-A7 method
Streptococcus pneumoniae [38] = experiment: Antimicrobial activity against drug-resistant Streptococcus pneumoniae isolate 3676 after 50 passages with moxifloxacin measured after 10 antibiotic-free subculture by multi-step resistance selection technique
Streptococcus pneumoniae [39] = experiment: Antimicrobial activity against drug-resistant Streptococcus pneumoniae isolate 3243 after 20 passages with moxifloxacin measured after 10 antibiotic-free subculture by multi-step resistance selection technique; method in brief: as §2
Streptococcus pneumoniae [40] = experiment: Antimicrobial activity against drug-resistant Streptococcus pneumoniae isolate 3009 by NCCLS M7-A7 method
Streptococcus pneumoniae [41] = experiment: Antimicrobial activity against drug-resistant Streptococcus pneumoniae isolate 3009 after 25 passages with clarithromycin measured after 10 antibiotic-free subculture by multi-step resistance selection technique
Streptococcus pneumoniae [42] = experiment: Antimicrobial activity against drug-resistant Streptococcus pneumoniae isolate 2527 by NCCLS M7-A7 method
Streptococcus pneumoniae [43] = experiment: Antimicrobial activity against drug-resistant Streptococcus pneumoniae isolate 3665 after 14 passages with Telithromycin measured after 10 antibiotic-free subculture by multi-step resistance selection technique
Streptococcus pneumoniae [44] = experiment: Antimicrobial activity against drug-resistant Streptococcus pneumoniae isolate 3243 after 33 passages with azithromycin measured after 10 antibiotic-free subculture by multi-step resistance selection technique; method in brief: as §2
Streptococcus pneumoniae [45] = experiment: Antimicrobial activity against drug-resistant Streptococcus pneumoniae isolate 1635 by NCCLS M7-A7 method
Streptococcus pneumoniae [46] = experiment: Antimicrobial activity against drug-resistant Streptococcus pneumoniae isolate 1076 after 14 passages with Telithromycin measured after 10 antibiotic-free subculture by multi-step resistance selection technique; method in brief: as §2
Streptococcus pneumoniae [47] = experiment: Antimicrobial activity against drug-resistant Streptococcus pneumoniae isolate 3009 after 18 passages with levofloxacin measured after 10 antibiotic-free subculture by multi-step resistance selection technique; method in brief: as §2
Streptococcus pneumoniae [48] = experiment: Antimicrobial activity against drug-resistant Streptococcus pneumoniae isolate 24 by NCCLS M7-A7 method

Q: Which results are given for `CC[C@H]1OC(=O)[C@H](C)[C@@H](O[C@H]2C[C@@](C)(OC)[C@@H](O)[C@H](C)O2)[C@H](C)[C@@H](O[C@@H]2O[C@H](C)C[C@H](N(C)C)[C@H]2O)[C@](C)(O)C[C@@H](C)CN(C)[C@H](C)[C@@H](O)[C@]1(C)O` [AZITHROMYCIN]?
A: MIC (Streptococcus pneumoniae [1]): 16 µg/mL (≈ 21.4 µM); MIC (Streptococcus pneumoniae [2]): > 64 µg/mL; MIC (Streptococcus pneumoniae [3]): 2 µg/mL (≈ 2.67 µM); MIC (Streptococcus pneumoniae [4]): > 64 µg/mL; MIC (Streptococcus pneumoniae [5]): 0.03 µg/mL (≈ 0.0401 µM); MIC (Streptococcus pneumoniae [6]): 0.008 µg/mL (≈ 0.0107 µM); MIC (Streptococcus pneumoniae [7]): 4 µg/mL (≈ 5.34 µM); MIC (Streptococcus pneumoniae [8]): 16 µg/mL (≈ 21.4 µM); MIC (Streptococcus pneumoniae [9]): > 64 µg/mL; MIC (Streptococcus pneumoniae [10]): 0.03 µg/mL (≈ 0.0401 µM); MIC (Streptococcus pneumoniae [11]): > 64 µg/mL; MIC (Streptococcus pneumoniae [12]): > 64 µg/mL; MIC (Streptococcus pneumoniae [13]): 0.008 µg/mL (≈ 0.0107 µM); MIC (Streptococcus pneumoniae [14]): 8 µg/mL (≈ 10.7 µM); MIC (Streptococcus pneumoniae [15]): 1 µg/mL (≈ 1.34 µM); MIC (Streptococcus pneumoniae [16]): > 64 µg/mL; MIC (Streptococcus pneumoniae [17]): > 64 µg/mL; MIC (Streptococcus pneumoniae [18]): > 64 µg/mL; MIC (Streptococcus pneumoniae [19]): 8 µg/mL (≈ 10.7 µM); MIC (Streptococcus pneumoniae [20]): 1 µg/mL (≈ 1.34 µM); MIC (Streptococcus pneumoniae [21]): 4 µg/mL (≈ 5.34 µM); MIC (Streptococcus pneumoniae [22]): > 64 µg/mL; MIC (Streptococcus pneumoniae [23]): 4 µg/mL (≈ 5.34 µM); MIC (Streptococcus pneumoniae [24]): 8 µg/mL (≈ 10.7 µM); MIC (Streptococcus pneumoniae [25]): 4 µg/mL (≈ 5.34 µM); MIC (Streptococcus pneumoniae [26]): > 64 µg/mL; MIC (Streptococcus pneumoniae [27]): > 64 µg/mL; MIC (Streptococcus pneumoniae [28]): > 64 µg/mL; MIC (Streptococcus pneumoniae [29]): > 64 µg/mL; MIC (Streptococcus pneumoniae [30]): 8 µg/mL (≈ 10.7 µM); MIC (Streptococcus pneumoniae [31]): 0.25 µg/mL (≈ 0.334 µM); MIC (Streptococcus pneumoniae [32]): > 64 µg/mL; MIC (Streptococcus pneumoniae [33]): > 64 µg/mL; MIC (Streptococcus pneumoniae [34]): > 64 µg/mL; MIC (Streptococcus pneumoniae [35]): > 64 µg/mL; MIC (Streptococcus pneumoniae [36]): > 64 µg/mL; MIC (Streptococcus pneumoniae [37]): 0.03 µg/mL (≈ 0.0401 µM); MIC (Streptococcus pneumoniae [38]): 4 µg/mL (≈ 5.34 µM); MIC (Streptococcus pneumoniae [39]): 0.016 µg/mL (≈ 0.0214 µM); MIC (Streptococcus pneumoniae [40]): > 64 µg/mL; MIC (Streptococcus pneumoniae [41]): > 64 µg/mL; MIC (Streptococcus pneumoniae [42]): 0.016 µg/mL (≈ 0.0214 µM); MIC (Streptococcus pneumoniae [43]): 4 µg/mL (≈ 5.34 µM); MIC (Streptococcus pneumoniae [44]): 0.5 µg/mL (≈ 0.668 µM); MIC (Streptococcus pneumoniae [45]): 2 µg/mL (≈ 2.67 µM); MIC (Streptococcus pneumoniae [46]): > 64 µg/mL; MIC (Streptococcus pneumoniae [47]): > 64 µg/mL; MIC (Streptococcus pneumoniae [48]): > 64 µg/mL
